Source: ChEMBL document CHEMBL4706531, “Discovery of Novel c-Mesenchymal-Epithelia transition factor and histone deacetylase dual inhibitors” (Eur J Med Chem, 2020)
The source made the active and inactive calls. The rule behind the calls is not given here.

Key:
[1] = test system: HCT-116; test: cells; type: functional, cell-based; conditions: Homo sapiens, HCT-116, 72 h
[2] = test system: MCF7; test: cells; type: functional, cell-based; conditions: Homo sapiens, MCF7, 72 h
[3] = test system: A549; test: cells; type: functional, cell-based; conditions: Homo sapiens, A549, 72 h
[4] = biological target: T1, Histone deacetylase 1 (Homo sapiens, UniProt Q13547); conditions: Sf9, dose 100.0 nM, time 75.0 min
T1 sequence (Q13547 whole entry): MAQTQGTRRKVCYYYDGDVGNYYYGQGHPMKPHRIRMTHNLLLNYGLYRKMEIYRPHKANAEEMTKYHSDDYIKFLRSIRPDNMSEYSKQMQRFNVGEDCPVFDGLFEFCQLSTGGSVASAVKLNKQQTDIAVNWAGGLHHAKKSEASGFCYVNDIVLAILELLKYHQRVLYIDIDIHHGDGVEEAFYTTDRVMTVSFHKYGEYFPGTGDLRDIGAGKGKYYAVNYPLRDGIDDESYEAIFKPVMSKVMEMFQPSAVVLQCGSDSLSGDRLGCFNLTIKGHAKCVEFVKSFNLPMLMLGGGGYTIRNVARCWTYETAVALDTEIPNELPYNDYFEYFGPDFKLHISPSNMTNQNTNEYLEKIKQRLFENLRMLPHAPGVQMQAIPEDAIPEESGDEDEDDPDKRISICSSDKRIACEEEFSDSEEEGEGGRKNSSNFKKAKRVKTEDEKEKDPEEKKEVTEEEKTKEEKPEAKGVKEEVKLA

[5] = biological target: T2, Hepatocyte growth factor receptor (Homo sapiens, UniProt P08581); conditions: dose 100.0 nM, time 10.0 min
T2 sequence (P08581 whole entry, the tested form may be a part): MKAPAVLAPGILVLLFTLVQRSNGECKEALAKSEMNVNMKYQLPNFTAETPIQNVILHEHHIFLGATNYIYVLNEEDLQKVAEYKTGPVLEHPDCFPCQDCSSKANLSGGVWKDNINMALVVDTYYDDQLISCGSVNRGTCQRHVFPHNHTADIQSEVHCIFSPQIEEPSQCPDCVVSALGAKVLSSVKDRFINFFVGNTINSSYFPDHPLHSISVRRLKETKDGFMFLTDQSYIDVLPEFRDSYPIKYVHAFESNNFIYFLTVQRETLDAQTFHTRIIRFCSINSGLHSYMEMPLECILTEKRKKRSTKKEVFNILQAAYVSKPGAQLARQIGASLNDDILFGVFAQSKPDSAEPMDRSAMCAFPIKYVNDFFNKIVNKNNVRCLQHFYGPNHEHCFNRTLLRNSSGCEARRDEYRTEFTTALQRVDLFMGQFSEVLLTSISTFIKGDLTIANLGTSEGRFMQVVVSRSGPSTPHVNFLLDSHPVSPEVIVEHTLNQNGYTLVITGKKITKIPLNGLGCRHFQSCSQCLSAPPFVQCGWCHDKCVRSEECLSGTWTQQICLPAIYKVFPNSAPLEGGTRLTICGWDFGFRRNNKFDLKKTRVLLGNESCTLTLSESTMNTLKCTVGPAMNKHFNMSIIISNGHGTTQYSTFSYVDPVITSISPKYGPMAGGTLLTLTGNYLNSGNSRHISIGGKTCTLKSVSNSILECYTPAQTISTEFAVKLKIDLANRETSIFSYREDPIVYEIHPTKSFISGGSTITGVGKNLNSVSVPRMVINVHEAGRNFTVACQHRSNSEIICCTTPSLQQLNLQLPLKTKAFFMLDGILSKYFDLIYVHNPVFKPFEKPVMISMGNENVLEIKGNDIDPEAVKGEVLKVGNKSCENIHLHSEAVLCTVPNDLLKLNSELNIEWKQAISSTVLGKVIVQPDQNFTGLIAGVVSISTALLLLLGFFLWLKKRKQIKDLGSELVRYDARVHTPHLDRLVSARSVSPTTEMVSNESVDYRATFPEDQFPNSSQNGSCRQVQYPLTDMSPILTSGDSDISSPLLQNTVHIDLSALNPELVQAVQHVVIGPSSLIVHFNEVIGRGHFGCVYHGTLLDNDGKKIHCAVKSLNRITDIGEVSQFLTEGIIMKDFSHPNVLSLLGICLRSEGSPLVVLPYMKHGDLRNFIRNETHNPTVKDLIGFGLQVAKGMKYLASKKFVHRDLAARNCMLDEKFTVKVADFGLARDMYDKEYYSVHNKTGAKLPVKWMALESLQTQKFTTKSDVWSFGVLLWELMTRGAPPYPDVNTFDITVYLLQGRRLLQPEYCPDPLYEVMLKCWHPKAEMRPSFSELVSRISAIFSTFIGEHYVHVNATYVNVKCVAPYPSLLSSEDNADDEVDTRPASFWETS

[6] = biological target: T1, Histone deacetylase 1; test: Inhibition of human C-terminal Flag tagged HDAC1 (1 to 482 residues) expressed in SF9 cells using Ac-peptide substrate preincubated for 15 mins followed by substrate addition and measured after 60 mins by microplate reader method
[7] = biological target: T2, Hepatocyte growth factor receptor; test: Inhibition of c-MET(unknown origin) using FAM labelled peptide substrate preincubated for 10 mins followed by substrate addition and measured by microplate reader method
[8] = test system: HCT-116; test: Induction of apoptosis in human HCT-116 cells assessed as viable cells at 0.2 uM measured after 48 hrs by Annexin V/PI staining based Flowcytometry method (reference value: 95.33%); type: functional; conditions: read-out: Activity
Summary of the method: (§1)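 HCT-116 cells seeded at 10^5 cells/mL in 6-well plates. After 12 h, dosed at 0.2, 1.0 or 5.0 μM for 48 h, then washed three times in PBS. Stained with Annexin V-FITC/PI per kit and read by flow cytometry. Early apoptotic = Annexin V+/PI−, late = double positive. Mean ± S.D., n = 3.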

[9] = test system: HCT-116; test: Induction of apoptosis in human HCT-116 cells assessed as early apoptotic cells at 0.2 uM measured after 48 hrs by Annexin V/PI staining based Flowcytometry method (reference value: 2.04%); type: functional
Summary of the method: as §1

[10] = test system: HCT-116; test: Induction of apoptosis in human HCT-116 cells assessed as late apoptotic cells at 0.2 uM measured after 48 hrs by Annexin V/PI staining based Flowcytometry method (reference value: 1.44%); type: functional
Summary of the method: as §1

[11] = test system: HCT-116; test: Induction of apoptosis in human HCT-116 cells assessed as necrotic cells at 0.2 uM measured after 48 hrs by Annexin V/PI staining based Flowcytometry method (reference value: 1.19%); type: functional
Summary of the method: as §1

[12] = test system: HCT-116; test: Induction of apoptosis in human HCT-116 cells assessed as viable cells at 1 uM measured after 48 hrs by Annexin V/PI staining based Flowcytometry method (reference value: 95.33%); type: functional; conditions: read-out: Activity
Summary of the method: as §1

[13] = test system: HCT-116; test: Induction of apoptosis in human HCT-116 cells assessed as early apoptotic cells at 1 uM measured after 48 hrs by Annexin V/PI staining based Flowcytometry method (reference value: 2.04%); type: functional
Summary of the method: as §1

[14] = test system: HCT-116; test: Induction of apoptosis in human HCT-116 cells assessed as late apoptotic cells at 1 uM measured after 48 hrs by Annexin V/PI staining based Flowcytometry method (reference value: 1.44%); type: functional
Summary of the method: as §1

[15] = test system: HCT-116; test: Induction of apoptosis in human HCT-116 cells assessed as necrotic cells at 1 uM measured after 48 hrs by Annexin V/PI staining based Flowcytometry method (reference value: 1.19%); type: functional
Summary of the method: as §1

[16] = test system: HCT-116; test: Induction of apoptosis in human HCT-116 cells assessed as viable cells at 5 uM measured after 48 hrs by Annexin V/PI staining based Flowcytometry method (reference value: 95.33%); type: functional; conditions: read-out: Activity
Summary of the method: as §1

[17] = test system: HCT-116; test: Induction of apoptosis in human HCT-116 cells assessed as early apoptotic cells at 5 uM measured after 48 hrs by Annexin V/PI staining based Flowcytometry method (reference value: 2.04%); type: functional
Summary of the method: as §1

[18] = test system: HCT-116; test: Induction of apoptosis in human HCT-116 cells assessed as late apoptotic cells at 5 uM measured after 48 hrs by Annexin V/PI staining based Flowcytometry method (reference value: 1.44%); type: functional
Summary of the method: as §1

[19] = test system: HCT-116; test: Induction of apoptosis in human HCT-116 cells assessed as necrotic cells at 5 uM measured after 48 hrs by Annexin V/PI staining based Flowcytometry method (reference value: 1.19%); type: functional
Summary of the method: as §1

[20] = test system: HCT-116; test: Cell cycle arrest in human HCT-116 cells assessed as accumulation of cells in G2/M phase at 0.2 uM measured after 48 hrs by PI staining based flowcytometry method (reference value: 11.74%); type: functional
[21] = test system: HCT-116; test: Cell cycle arrest in human HCT-116 cells assessed as accumulation of cells in S phase at 0.2 uM measured after 48 hrs by PI staining based flowcytometry method (reference value: 30.63%); type: functional
[22] = test system: HCT-116; test: Cell cycle arrest in human HCT-116 cells assessed as accumulation of cells in G1 phase at 0.2 uM measured after 48 hrs by PI staining based flowcytometry method (reference value: 57.63%); type: functional
[23] = test system: HCT-116; test: Cell cycle arrest in human HCT-116 cells assessed as accumulation of cells in G2/M phase at 1 uM measured after 48 hrs by PI staining based flowcytometry method (reference value: 11.74%); type: functional
[24] = test system: HCT-116; test: Cell cycle arrest in human HCT-116 cells assessed as accumulation of cells in S phase at 1 uM measured after 48 hrs by PI staining based flowcytometry method (reference value: 30.63%); type: functional
[25] = test system: HCT-116; test: Cell cycle arrest in human HCT-116 cells assessed as accumulation of cells in G1 phase at 1 uM measured after 48 hrs by PI staining based flowcytometry method (reference value: 57.63%); type: functional
[26] = test system: HCT-116; test: Cell cycle arrest in human HCT-116 cells assessed as accumulation of cells in G2/M phase at 5 uM measured after 48 hrs by PI staining based flowcytometry method (reference value: 11.74%); type: functional
[27] = test system: HCT-116; test: Cell cycle arrest in human HCT-116 cells assessed as accumulation of cells in S phase at 5 uM measured after 48 hrs by PI staining based flowcytometry method (reference value: 30.63%); type: functional
[28] = test system: HCT-116; test: Cell cycle arrest in human HCT-116 cells assessed as accumulation of cells in G1 phase at 5 uM measured after 48 hrs by PI staining based flowcytometry method (reference value: 57.63%); type: functional

## COc1cc2c(Oc3ccc(NC(=O)c4nn(-c5ccccc5C)cc(C)c4=O)cc3)ccnc2cc1OCC(=O)NO
[1]
  IC50: 9260 nM
[2]
  IC50: 8780 nM
[3]
  IC50: 5980 nM
[4]
  inhibition: inactive
[5]
  inhibition: 63.5%

## COc1cc2c(Oc3ccc(NC(=O)c4nn(-c5ccccc5C)ccc4=O)cc3)ccnc2cc1OCCCCCC(=O)NO
[1]
  IC50: 700 nM
[2]
  IC50: 4360 nM
[3]
  IC50: 3920 nM
[4]
  inhibition: 62.1%
[5]
  inhibition: 90.4%

## COc1cc2c(Oc3ccc(NC(=O)c4nn(-c5ccc(F)c(Cl)c5)cc(C)c4=O)cc3)ccnc2cc1OCCCCCCC(=O)NO
[1]
  IC50: 370 nM
[2]
  IC50: 2200 nM
[3]
  IC50: 380 nM
[4]
  inhibition: 40%
[5]
  inhibition: 61.1%

## COc1cc2c(Oc3ccc(NC(=O)c4nn(-c5ccccc5C(F)(F)F)ccc4=O)cc3)ccnc2cc1OCC(=O)NO
[1]
  IC50: 9500 nM
[2]
  IC50: 6320 nM
[3]
  IC50: > 20000 nM
[4]
  inhibition: 1.2%
[5]
  inhibition: 56.3%

## CCc1cn(-c2ccccc2)nc(C(=O)Nc2ccc(Oc3ccnc4cc(OCCCCCCC(=O)NO)c(OC)cc34)cc2)c1=O
[6]
  IC50: 34.8 nM
[7]
  IC50: 14.2 nM
[1]
  IC50: 300 nM
[2]
  IC50: 1210 nM
[3]
  IC50: 230 nM
[4]
  inhibition: 86.4%
[5]
  inhibition: 78.2%

## COc1cc2nccc(Oc3ccc(NC(=O)C4(C(=O)Nc5ccc(F)cc5)CC4)cc3)c2cc1OC [CABOZANTINIB]
[1]
  IC50: 4670 nM
[2]
  IC50: 5980 nM
[3]
  IC50: 7800 nM

## COc1cc2c(Oc3ccc(NC(=O)c4nn(-c5ccccc5)ccc4=O)cc3)ccnc2cc1OCCCC(=O)NO
[1]
  IC50: 940 nM
[2]
  IC50: 7410 nM
[3]
  IC50: 9260 nM
[4]
  inhibition: 12.6%
[5]
  inhibition: 96.4%

## COc1cc2c(Oc3ccc(NC(=O)c4nn(-c5ccccc5F)cc(C)c4=O)cc3)ccnc2cc1OCCCC(=O)NO
[1]
  IC50: 950 nM
[2]
  IC50: 2650 nM
[3]
  IC50: 3920 nM
[4]
  inhibition: 9.2%
[5]
  inhibition: 90.8%

## COc1cc2c(Oc3ccc(NC(=O)c4nn(-c5ccccc5C)cc(C)c4=O)cc3)ccnc2cc1OCCCC(=O)NO
[1]
  IC50: 640 nM
[2]
  IC50: 1600 nM
[3]
  IC50: 4460 nM
[4]
  inhibition: 10.7%
[5]
  inhibition: 98.5%

## COc1cc2c(Oc3ccc(NC(=O)c4nn(-c5ccccc5)ccc4=O)cc3)ccnc2cc1OCCCCCCC(=O)NO
[6]
  IC50: 18.5 nM
[7]
  IC50: 5.4 nM
[1]
  IC50: 220 nM
[2]
  IC50: 1590 nM
[3]
  IC50: 220 nM
[8]
  viability at 0.2 µM: 94.9%
[9]
  Activity: 2.35%
[10]
  Activity: 1.84%
[11]
  Activity: 0.9%
[12]
  viability at 1 µM: 84.3%
[13]
  Activity: 8.44%
[14]
  Activity: 3.09%
[15]
  Activity: 4.12%
[16]
  viability at 5 µM: 75.6%
[17]
  Activity: 19.23%
[18]
  Activity: 2.25%
[19]
  Activity: 2.96%
[20]
  Activity: 14.59%
[21]
  Activity: 30.04%
[22]
  Activity: 55.37%
[23]
  Activity: 80.03%
[24]
  Activity: 15.1%
[25]
  Activity: 4.87%
[26]
  Activity: 81.22%
[27]
  Activity: 13.28%
[28]
  Activity: 5.5%

## COc1cc2c(Oc3ccc(NC(=O)c4nn(-c5ccccc5)cc(C)c4=O)cc3F)ccnc2cc1OCCCC(=O)NO
[1]
  IC50: 660 nM
[2]
  IC50: 1900 nM
[3]
  IC50: 1900 nM
[4]
  inhibition: 2.5%
[5]
  inhibition: 98.3%

## COc1cc2c(Oc3ccc(NC(=O)c4nn(-c5ccc(Cl)c(C(F)(F)F)c5)cc(C)c4=O)cc3)ccnc2cc1OCC(=O)NO
[1]
  IC50: 350 nM
[2]
  IC50: 3480 nM
[3]
  IC50: 1590 nM
[4]
  inhibition: 5.2%
[5]
  inhibition: 50.2%

## COc1cc2c(Oc3ccc(NC(=O)c4nn(-c5cccc(C)c5)cc(C)c4=O)cc3)ccnc2cc1OCCCCCCC(=O)NO
[1]
  IC50: 370 nM
[2]
  IC50: 1680 nM
[3]
  IC50: 280 nM
[4]
  inhibition: 62%
[5]
  inhibition: 76.5%
